Source: ChEMBL document CHEMBL3297702, “Improving photodynamic inactivation of bacteria in dentistry: highly effective and fast killing of oral key pathogens with novel tooth-colored type-II photosensitizers” (J Med Chem, 2014)
The source made the active and inactive calls. No cut-off for these calls is given here.

What was measured:
[1] = Stability of the compound in acidic medium at 60 uM at pH 2 after 5 to 30 mins by UV-vis spectra analysis; assay type: physicochemical; conditions: buffer, pH 2, 60 µM
Outline: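 UV-Vis absorption spectra recorded in buffer solutions at different pH values after 5 and 30 min incubation.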

[2] = Stability of the compound in D2O at 90 degC after > 10 mins by NMR analysis; assay type: physicochemical
Actinomyces naeslundii [3] = test: Photodynamic inactivation of Actinomyces naeslundii T14V assessed as reduction of log10 CFU at 1 to 250 uM preincubated for 10 secs followed by irradiation with 50 j/cm'2 for 40 secs measured after 48 hrs by agar plating method; assay type: functional, organism-based
Outline: (§1)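 A. naeslundii T14V grown overnight at 37 °C, shaken, aerobically in BHI broth. Harvested at stationary phase, resuspended in PBS to 10^7–10^8 bacteria/mL (OD600). Mixed 1:1 with PS (final 0–250 µM) or water, 10 s incubation, then blue photopolymerizer light (1260 ± 50 mW/cm2) or dark. Tenfold dilutions plated on blood agar, aerobic 37 °C 48 h, CFU counted; medians of three independent experiments in triplicate.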

Streptococcus mutans [4] = test: Photodynamic inactivation of Streptococcus mutans ATCC 25175 assessed as reduction of log10 CFU at 1 to 250 uM preincubated for 10 secs followed by irradiation with 150 j/cm'2 for 120 secs measured after 48 hrs by agar plating method; assay type: functional
Actinomyces naeslundii [5] = test: Photodynamic inactivation of Actinomyces naeslundii T14V assessed as reduction of log10 CFU at 1 to 250 uM preincubated for 10 secs followed by irradiation with 25 j/cm'2 for 20 secs measured after 48 hrs by agar plating method; assay type: functional, organism-based; outline: as §1
[6] = test system: Aggregatibacter actinomycetemcomitans; test: Photodynamic inactivation of Aggregatibacter actinomycetemcomitans ATCC 43718 assessed as reduction of log10 CFU at 10 uM incubated prior to irradiation with 25 j/cm'2 for 20 secs measured after 48 hrs by agar plating method relative to control; assay type: functional, Y4
Outline: (§2)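 A. actinomycetemcomitans ATCC 43718 cultured overnight in BHI broth under anaerobic conditions, 37 °C with shaking. Stationary-phase cells were spun down, taken up in PBS to 10^7–10^8/mL, and combined 1:1 with PS (final 0–250 µM) or water. After 10 s they were irradiated at 1260 ± 50 mW/cm2 or kept dark. Serial dilutions went onto BHI agar, incubated anaerobically at 37 °C for 48 h, and CFU were scored. Results are medians from 3 experiments × triplicate versus untreated controls.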

Actinomyces naeslundii [7] = test: Photodynamic inactivation of Actinomyces naeslundii T14V assessed as reduction of log10 CFU at 1 uM incubated prior to irradiation with 25 j/cm'2 for 20 secs measured after 48 hrs by agar plating method (reference value: <1 no unit); assay type: functional; outline: as §1
Streptococcus mutans [8] = test: Photodynamic inactivation of Streptococcus mutans ATCC 25175 assessed as reduction of log10 CFU at 1 to 250 uM preincubated for 10 secs followed by irradiation with 25 j/cm'2 for 20 secs measured after 48 hrs by agar plating method; assay type: functional
[9] = test system: Aggregatibacter actinomycetemcomitans; test: Photodynamic inactivation of Aggregatibacter actinomycetemcomitans ATCC 43718 assessed as reduction of log10 CFU at 1 to 250 uM incubated prior to irradiation with 25 j/cm'2 for 20 secs measured after 48 hrs by agar plating method; assay type: functional; conditions: Y4; outline: as §2
Actinomyces naeslundii [10] = test: Photodynamic inactivation of Actinomyces naeslundii T14V assessed as reduction of log10 CFU at 1 to 250 uM preincubated for 10 secs followed by irradiation with 150 j/cm'2 for 120 secs measured after 48 hrs by agar plating method; assay type: functional, organism-based; outline: as §1
[11] = test system: Aggregatibacter actinomycetemcomitans; test: Photodynamic inactivation of Aggregatibacter actinomycetemcomitans ATCC 43718 assessed as reduction of log10 CFU at 10 uM incubated prior to irradiation with 50 j/cm'2 for 40 secs measured after 48 hrs by agar plating method (reference value: <1 no unit); assay type: functional, Y4; outline: as §2
[12] = test system: Aggregatibacter actinomycetemcomitans; test: Photodynamic inactivation of Aggregatibacter actinomycetemcomitans ATCC 43718 assessed as reduction of log10 CFU at 100 uM incubated prior to irradiation with 50 j/cm'2 for 40 secs measured after 48 hrs by agar plating method (reference value: <1 no unit); assay type: functional, Y4; outline: as §2
Actinomyces naeslundii [13] = test: Photodynamic inactivation of Actinomyces naeslundii T14V assessed as reduction of log10 CFU at 1 uM incubated prior to irradiation with 150 j/cm'2 for 120 secs measured after 48 hrs by agar plating method (reference value: <1 no unit); assay type: functional; outline: as §1
Streptococcus mutans [14] = test: Photodynamic inactivation of Streptococcus mutans ATCC 25175 assessed as reduction of log10 CFU at 10 uM incubated prior to irradiation with 25 j/cm'2 for 20 secs measured after 48 hrs by agar plating method (reference value: <1 no unit); assay type: functional
Enterococcus faecalis = test: Photodynamic inactivation of Enterococcus faecalis ATCC 29212 assessed as reduction of log10 CFU at 1 to 250 uM preincubated for 10 secs followed by irradiation with 50 j/cm'2 for 40 secs measured after 24 hrs by agar plating method; assay type: functional, organism-based
Outline: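 E. faecalis ATCC 29212, aerobic overnight BHI culture at 37 °C, was harvested at stationary phase and suspended in PBS at 10^7–10^8 bacteria/mL. It was mixed 1:1 with PS to 0–250 µM final, held 10 s, then illuminated (1260 ± 50 mW/cm2) or kept dark. Dilutions were plated on Mueller-Hinton agar, aerobic 37 °C 24 h, CFU counted. Medians of three independent triplicate experiments, referred to untreated controls.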

[15] = test system: Aggregatibacter actinomycetemcomitans; test: Photodynamic inactivation of Aggregatibacter actinomycetemcomitans ATCC 43718 assessed as reduction of log10 CFU at 100 uM incubated prior to irradiation with 150 j/cm'2 for 120 secs measured after 48 hrs by agar plating method relative to control; assay type: functional, Y4; outline: as §2
[16] = test system: Aggregatibacter actinomycetemcomitans; test: Photodynamic inactivation of Aggregatibacter actinomycetemcomitans ATCC 43718 assessed as reduction of log10 CFU at 1 to 250 uM incubated prior to irradiation with 150 j/cm'2 for 120 secs measured after 48 hrs by agar plating method; assay type: functional; conditions: Y4; outline: as §2
Actinomyces naeslundii [17] = test: Photodynamic inactivation of Actinomyces naeslundii T14V assessed as reduction of log10 CFU at 1 uM incubated prior to irradiation with 50 j/cm'2 for 40 secs measured after 48 hrs by agar plating method (reference value: <1 no unit); assay type: functional; outline: as §1
Actinomyces naeslundii [18] = test: Photodynamic inactivation of Actinomyces naeslundii T14V assessed as reduction of log10 CFU at 5 uM incubated prior to irradiation with 150 j/cm'2 for 120 secs measured after 48 hrs by agar plating method (reference value: <1 no unit); assay type: functional; outline: as §1
Streptococcus mutans [19] = test: Photodynamic inactivation of Streptococcus mutans ATCC 25175 assessed as reduction of log10 CFU at 5 uM incubated prior to irradiation with 25 j/cm'2 for 20 secs measured after 48 hrs by agar plating method (reference value: <1 no unit); assay type: functional
[20] = test system: Aggregatibacter actinomycetemcomitans; test: Photodynamic inactivation of Aggregatibacter actinomycetemcomitans ATCC 43718 assessed as reduction of log10 CFU at 1 uM incubated prior to irradiation with 150 j/cm'2 for 120 secs measured after 48 hrs by agar plating method relative to control; assay type: functional, Y4; outline: as §2
Actinomyces naeslundii [21] = test: Photodynamic inactivation of Actinomyces naeslundii T14V assessed as reduction of log10 CFU at 5 uM incubated prior to irradiation with 50 j/cm'2 for 40 secs measured after 48 hrs by agar plating method (reference value: <1 no unit); assay type: functional; outline: as §1

| Stability [1] | Stability [2] | Compound | Activity (Actinomyces naeslundii [3]) | Activity (Streptococcus mutans [4]) | Activity (Actinomyces naeslundii [5]) | log10cfu [6] | log10cfu (Actinomyces naeslundii [7]) | Activity (Streptococcus mutans [8]) | Activity [9] | Activity (Actinomyces naeslundii [10]) | log10cfu [11] | log10cfu [12] | log10cfu (Actinomyces naeslundii [13]) | log10cfu (Streptococcus mutans [14]) | Activity (Enterococcus faecalis) | log10cfu [15] | Activity [16] | log10cfu (Actinomyces naeslundii [17]) | log10cfu (Actinomyces naeslundii [18]) | log10cfu (Streptococcus mutans [19]) | further results |
| --- | --- | --- | --- | --- | --- | --- | --- | --- | --- | --- | --- | --- | --- | --- | --- | --- | --- | --- | --- | --- | --- |
| Stable | Stable | O=C1C(C[n+]2ccccc2)=Cc2cccc3cccc1c23.[Cl-] | Active | Active | Active | >6 | <1 | Active | Active | Active | >6 | >6 | <5 | <3 | Active | >6 | Active | <1 | > 5 | <3 | log10cfu [20]: >6; log10cfu (Actinomyces naeslundii [21]): <5 |
| Stable | Stable | C[N+](C)(C)CC1=Cc2cccc3cccc(c23)C1=O.[Cl-] | Active | Active | Active | – | – | Active | Active | Active | – | – | – | – | Active | – | Active | – | – | – | – |
| – | – | C[N+](C)(CCO)CC1=Cc2cccc3cccc(c23)C1=O.[Cl-] | – | – | – | <3 | <1 | – | – | – | <3 | >6 | <1 | <1 | – | >6 | – | <1 | <5 | <1 | log10cfu [20]: >6; log10cfu (Actinomyces naeslundii [21]): <3 |
